Test results reported in ChEMBL document CHEMBL1138379, “Syntheses of F-18 labeled fluoroalkyltyrosine derivatives and their biological evaluation in rat bearing 9L tumor” (Bioorg Med Chem Lett, 2007).

Experiments:
[1] = test system: Blood; experiment: Biodistribution in blood of Fisher 344 rat bearing 9L tumor after 60 mins; assay type: ADME, organism-based; conditions: in vivo, 1 h
Procedure, shortened: (§1)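 9L tumor cells (5 × 10^6) inoculated into Fisher 344 rats, used 14-18 days later. Rats anesthetized with ethyl ether, given ~3.7 MBq [18F] tracer in 100 µL PBS via tail vein, sacrificed with ether at set times (10-120 min). Tissues dissected, weighed and gamma-counted. Values are %ID/g, mean ± SD, n = 4. Ratios taken from tissue uptake.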

[2] = test system: Lung; experiment: Biodistribution in lung of Fisher 344 rat bearing 9L tumor after 30 mins; assay type: ADME, organism-based; conditions: in vivo, 0.5 h; procedure, shortened: as §1
[3] = test system: Femur; experiment: Biodistribution in femur of Fisher 344 rat bearing 9L tumor after 60 mins; assay type: ADME, organism-based; conditions: in vivo, 1 h; procedure, shortened: as §1
[4] = Ratio of biodistribution in tumor to brain in Fisher 344 rat bearing 9L tumor after 60 mins; assay type: ADME, organism-based; conditions: in vivo, 1 h; procedure, shortened: as §1
[5] = Partition coefficient, log P of the compound; assay type: physicochemical; conditions: octanol/water
Procedure, shortened: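 Shake-flask partition between 2.0 mL 1-octanol and 2.0 mL water. 10 µL of HPLC-purified radiotracer added, mixed 2 min at room temperature. Radioactivity counted in 300 µL of each phase to give log P.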

Drug uptake [1] [% ID/g]	Drug uptake [2] [% ID/g]	Drug uptake [3] [% ID/g]	Ratio [4]	logP [5]	SMILES
0.64	0.78	1.45	4.05	-1.07	NC(Cc1ccc(O)c(CCC[18F])c1)C(=O)O (stereo not given)
0.25	0.37	0.22	1.9	-0.75	COc1ccc(CC(N)C(=O)O)cc1CC[18F] (stereo not given)
0.06	0.12	0.76	2.92	-1.37	NC(Cc1ccc(O)c(CC[18F])c1)C(=O)O (stereo not given)
0.24	0.34	0.18	2.6	-0.29	COc1ccc(CC(N)C(=O)O)cc1CCC[18F] (stereo not given)
